Assay results taken from publication PMC3312795 (European Journal of Medicinal Chemistry, 2012).

What was measured:
[1] = system: Huh-7 cells; assay: Lipid droplet development in Huh-7 cells; format: cell-based, human; settings: various concentrations
In short: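 Spontaneous lipid droplet formation in confluent Huh-7 cells given various concentrations of test compound or 0.1% DMSO mock for 72 hr. Medium then replaced with NBD-cholesterol (1 μg/ml) medium for a further 12 hr. Cells fixed in 4% formaldehyde for 10 min, PBS-washed, and fluorescence viewed by microscopy. Untreated 1-day-old and 4-day-old cells served as references.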

[2] = system: SA11 rotavirus; assay: Rotavirus; format: cell-based, rotavirus SA11 (primate G3); settings: SA11, MOI of 2, 12 hr post infection
In short: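 Confluent MA104 monolayers inoculated 1 hr, PBS-washed, then held in MEM with test compound (below 50 μM; below 20 μM for some) or 0.1% DMSO plus trypsin 1 μg/ml. At 12 hr, IFA: methanol fix (RT, 30 min), anti-VP6 mAb, FITC anti-mouse IgG. Western: lysates sonicated, 10% gel, anti-VP6 with β-actin loading control, chemiluminescent detection.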

[3] = system: SA11 rotavirus; assay: Pre-treatment of SA11 rotavirus with compound; format: cell-based, rotavirus SA11 (primate G3); settings: pre-treatment with compound at 100 M (so in the source), 37 °C for 2 hrs
[4] = system: SA11 rotavirus; assay: Rotavirus; format: cell-based, rotavirus SA11 (primate G3); settings: MA104, in Primates, 24 h, read-out: ED50, rotavirus (SA11) replication, MA104 cells, TCID50 titers at 24 hr post infection, average of at least 3 independent tests

EC50 [4] [µM]	Structure (SMILES)	suppression of increase in lipid droplets [1]	anti-rotaviral effects by Western blot analysis and IFA [2]	effect of pre-treatment of SA11 rotavirus on viral titer (virucidal effect) [3]
11.3 to 28.5	C=C(C)[C@@H]1CC[C@]2(C(=O)O)CC[C@]3(C)[C@H](CC[C@@H]4[C@@]5(C)CC[C@H](O)C(C)(C)[C@@H]5CC[C@]43C)[C@@H]12 [Betulinic acid, betulinic acid]			
11.3 to 28.5	C=C1C(=O)O[C@H](CCCCCCCC)[C@H]1C(=O)O [C75]			
11.3 to 28.5	CCCCCCCCCCCCCCCCNc1ccc(C(=O)O)cc1 [PHB, hexadecylamino-p-amino benzoic acid]			

The next lines start with the compound.

Structure (SMILES)	EC50 [4] [µM]	suppression of increase in lipid droplets [1]	anti-rotaviral effects by Western blot analysis and IFA [2]	effect of pre-treatment of SA11 rotavirus on viral titer (virucidal effect) [3]
CCC/C=C/C/C=C/C=C/C=N/N1CCCS1(=O)=O [1ba, 2-[(2E,4E,7E)-Undeca-2,4,7-trienylideneamino]-1,1-dioxo-1-isothiazolidine]		dose-dependent	confirmed	
CCC/C=C/C/C=C/C=C/CNc1ccc(C(=O)O)cc1 [1e, 4-((2E,4E,7E)-Undeca-2,4,7-trienylamino)benzoic acid]		dose-dependent	confirmed	did not affect the viral titer
CCC/C=C/C/C=C/C=C/C=N/NN=O [Triacsin C]		dose-dependent	confirmed	did not affect the viral titer
